Screening data as filed in PubChem.
Most compounds without a hit are left out; they make up all but 3.5% or so of the library.
Yeast life ext – compounds extending yeast replicative lifespan, primary screen, S. cerevisiae, OD615. S. cerevisiae growth with nicotinamide; deaD strain in restrictive glucose medium. inhibition of the nicotinamide effect, % at 10 µM. hit rate 0.68% among 130,000. AID 775, 2007;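 active = inhibition above a set limit, placed 3 SD over the median of all compounds, cut at about 26% in these data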;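 note: 0% = nicotinamide-treated wells and 100% = cells grown without nicotinamide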
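Assay system: engineered S. cerevisiae DeaD replicative-lifespan strain, galactose-grown log-phase cells; Buffer or medium: CSMM-D glucose medium, restrictive; Probe or stimulus: nicotinamide 1.5 mM; Compound: single dose 10 µM compound, 0.25% DMSO; Schedule: 4 h preincubation then 48 h treatment at 30 °C; Technique: OD615 measurement.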
MT stabilize HCS – microtubule stabilizers in HeLa cells, primary screen, imaging, high-content imaging; HeLa tubulin immunostaining HCS, 24 h; share of cells brighter than vehicle mean+2SD; % tubulin-high responders, % at 10 µM; hit rate 0.83% among 200,000; AID 2205, 2009;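 active = plate Z-score above 3 for both tubulin-high and condensed-nucleus cell shares, with cell loss under 80%, at 10 µM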;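 note: anti alpha tubulin signal scored within the nucleus-defined area of each cell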
RAM network inh – inhibitors of the yeast RAM network, primary screen, dse1pr::URA3 reporter, 5-FOA selection; inhibition, % at 50 µM; S. cerevisiae dse1pr::URA3 reporter, 5-FOA growth OD615, 2 d; analog-sensitive cbk1-as2 kinase mutant strain; hit rate 1.8% among 190,000;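 active = inhibition above a set limit, 3 SD over mean compound inhibition, cut at about 8.4% in these data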;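 note: 0% = DMSO-only wells with no growth and 100% = 10 µM 1-NA-PP1 full growth; inhibition rescues growth on 5-FOA so higher OD means more RAM inhibition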
HMGR II inh – inhibitors of E. faecalis class II HMGR, primary screen, biochemical, Enterococcus faecalis. HMG-CoA reductase (Enterococcus faecalis, mvaE). purified E. faecalis HMGR, NADPH absorbance 340 nm kinetic. inhibition, % at 10 µM. hit rate 0.41% among 190,000. AID 1066, 2008;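 active = inhibition above a set limit, the median over all tested compounds plus 3 SD, cut at about 9.5% in these data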;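 note: enzyme runs in reverse so mevalonate oxidation gives rising NADPH absorbance; 0% = complete reaction with DMSO and 100% = background rate lacking mevalonate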
BB579 growth dn – growth inhibitors of yeast BB579 in restrictive medium, primary screen, yeast lifespan-shortening project, S. cerevisiae | hit rate 0.51% among 140,000 | OD615, 48 h | inhibition, % at 10 µM;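 active = inhibition above a set limit, 3 SD over the mean compound inhibition, cut at about 44% in these data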
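controls = amphotericin B 10 µg/mL, positive | assay system = DeaD yeast strain BB579 | schedule = 48 h compound exposure at 30 °C after 4 h preincubation | detection = OD615 turbidity measurement | medium = restrictive CSMM-D medium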
b-catenin transl – modulators of beta-catenin nuclear translocation, primary screen, imaging, HeLa cells, immunofluorescence, high-content. nuclear translocation activity, % at 5 µM. hit rate 0.3% among 190,000. AID 1665, 2009;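 active = nuclear translocation activity above 50% at 5 µM, with a well cell count of 50 or more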;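 note: per-cell ratio of nuclear to cytoplasmic median beta-catenin stain intensity; plate controls were DMSO negative control for no effect and GSK-3 inhibitor IX positive control for full effect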
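Technique: fluorescence imaging of beta-catenin antibody stain plus DAPI / Material: human HeLa cell line / Incubation: compound treatment 24 h, 37°C, 5% CO2 / Read-out basis: % activation of per-cell nuclear versus cytoplasmic median beta-catenin signal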
Active calls of the source: *; nt = no result given.

SMILES | Yeast life ext | MT stabilize HCS | RAM network inh | HMGR II inh | BB579 growth dn | b-catenin transl
O=C(COC(=O)c1ccccc1Br)NCc1ccccc1 | -5 | 3 | -1 | -9 | -2 | nt
O=C(COC(=O)CCC(NC(=O)OCc1ccccc1)C(=O)OCC(=O)Nc1ccccc1)Nc1ccccc1 (stereo not drawn) | -1 | 4 | 10* | 4 | -8 | -1
CC(=O)c1csc(CS(=O)(=O)c2ccccn2)n1 | nt | nt | nt | nt | nt | -1
CCCCCN1CN(S(=O)(=O)c2cccs2)c2nc3ccccc3nc21 | nt | nt | nt | nt | nt | 1
Cc1occc1C(=O)NNC(=O)Nc1ccc([N+](=O)[O-])cc1 | nt | 2 | 0 | -1 | nt | 0
CN(C)S(=O)(=O)c1cccc(NC(=O)c2cc(-c3cccs3)nn2-c2cccc(Cl)c2)c1 | 4 | 13* | 6 | 2 | -34 | 30
CCOC(=O)c1c(N2C(=O)Nc3ccccc3N2O)sc2c1CCCC2 | 30* | 2 | 2 | 1 | -31 | -3
Cn1cc(/C=N/n2cnc3scc(-c4ccccc4)c3c2=O)c2ccccc21 | -3 | 28* | 0 | 1 | -26 | 71*
C=C(C)C(=O)Nc1cccc(C2=NOC3(C2)C[C@H](C(N)=O)N(C(=O)/C=C/C)C3)c1 (stereo partly drawn) | nt | nt | nt | nt | nt | -1
O=C(NCc1ccccc1Cl)c1cc([N+](=O)[O-])ccc1Cl | nt | 3 | 1 | 19* | nt | 0
CC1CCC2C(=O)N(c3cccc(OS(=O)(=O)c4ccccc4)c3)C(=O)C2C1 (stereo not drawn) | 0 | 4 | 9.4* | 0 | -7 | 1
Cc1c(C(=O)N/N=C/c2ccc(N(C)C)cc2)[nH]c2ccc(Cl)cc12 | 2 | 15 | 5 | 0 | -41 | 41
COC(=O)C1=C(N)Oc2cc(N(C)C)ccc2C1c1ccccc1OC (stereo not drawn) | 18 | 27* | 1 | -8 | -45 | 1
CCC(=O)n1nc(-c2ccc(Cl)cc2)nc1N | nt | 3 | 1 | -4 | nt | 0
O=C(Nc1cccc(F)c1)c1cc(S(=O)(=O)NCCC2=CCCCC2)ccc1F | 2 | 2 | 11* | -5 | -42 | 2
CCOC(=O)c1[nH]c(C)c(C(=O)Nc2cc(Cl)ccc2C)c1C | -19 | 38* | 4 | 4 | -39 | 58*
C#CCNC(=O)C1=C[C@H](c2csc3ccccc23)C[C@H](OCc2ccc(CO)cc2)O1 | nt | 4 | 8.5* | 1 | nt | -1
CCN(Cc1ccncc1)C(=O)CSc1ccc2ccccc2c1 | nt | 4 | 0 | -2 | nt | 0
Cc1ccc(C(NC(=O)C(C)C)c2cc([N+](=O)[O-])c3cccnc3c2O)cc1 (stereo not drawn) | -3 | 2 | 2 | 4 | 86* | 0
CCOC(=O)C(C)Sc1nc2c(cnn2-c2ccc(C)cc2)c(=O)[nH]1 (stereo not drawn) | nt | 43* | 4 | -5 | -41 | 1
COc1cc(S(=O)(=O)NC2CCCCC2)c(C)cc1C | nt | 4 | 0 | -3 | nt | -1
COc1ccc2c(c1)C(C)=CC(C)(C)N2S(=O)(=O)c1ccc(Br)cc1 | nt | 5 | 5 | 1 | nt | 76*
CCO[C@H]1OC(C(=O)NCc2nc3ccccc3[nH]2)=C[C@@H](C2CC2)[C@@H]1CCCO | nt | 22* | -1 | -1 | nt | 122*
COc1ccc2nc(SCc3cccc(C)c3)nc(C)c2c1 | -7 | 4 | 6 | 2 | -47 | -2
CCOC(=O)C1(CCCc2ccccc2)CCN(C(=O)Cn2nc(C)nc2C)CC1 | nt | nt | nt | nt | nt | 1
SMILES | Yeast life ext | MT stabilize HCS | RAM network inh | HMGR II inh | BB579 growth dn | b-catenin transl
O=C(OCCN1C(=O)c2cccc3c(N4CCOCC4)ccc(c23)C1=O)c1ccccc1Cl | 0 | 14* | 4 | 0 | -32 | nt
COc1ccc(CN2CSC(=S)N(Cc3ccc(OC)cc3)C2)cc1 | nt | nt | nt | nt | nt | -2
CC(C1CC1)N(Cc1ccccc1)C(=S)Nc1cccc(C(F)(F)F)c1 (stereo not drawn) | 31* | 4 | 6 | 2 | -33 | nt
N/C(=N\OC(=O)Cc1ccc(-c2ccccc2)cc1)c1ccncc1 | nt | 6 | 1 | -2 | nt | -1
OCCC1CN(Cc2cc(F)ccc2-n2cccn2)CCN1Cc1ccc(F)cc1 (stereo not drawn) | nt | nt | nt | nt | nt | 1
COC(=O)c1ccc(CC(=O)c2nc3ccccc3s2)cc1 | -3 | 4 | 2 | 0 | -17 | 0
CN(C(=O)CC1C(=O)NCCN1Cc1ccc(F)c(F)c1)C1CCOCC1 (stereo not drawn) | nt | 3 | 1 | 1 | nt | -2
CCn1nc(C)cc1C(=O)n1nc(C)c(Sc2ncccn2)c1C | nt | nt | nt | nt | nt | 0
O=C(NCc1n[nH]c(=S)n1-c1cccc(Cl)c1)c1cccs1 | nt | 1 | 1 | -4 | nt | -2
Cc1ccc(NC(=O)CSc2nc(NS(=O)(=O)c3ccccc3)cc(=O)[nH]2)cc1 | -7 | 1 | 2 | 0 | -36 | nt
C=CCSc1nnc(-c2ccc([N+](=O)[O-])cc2)o1 | nt | 3 | 1 | -4 | nt | -1
Cc1ccc(S(=O)(=O)N2CCCC(C(=O)NCc3ccco3)C2)cc1Cl (stereo not drawn) | nt | 4 | 3 | 13* | -29 | -2
COc1cc(NC(=O)c2ccc([N+](=O)[O-])cc2)ccc1NC(=O)C(C)C | nt | 1 | 3 | 3 | nt | 3
CN(C(=O)COC(=O)c1ccc2c(=O)n3c(nc2c1)CCC3)c1ccccc1 | 5 | 4 | -1 | -4 | -27 | -1
NC(=O)CSc1nnc(-c2ccc([N+](=O)[O-])cc2)o1 | nt | 4 | 1 | 14* | nt | 3
O=C(NCc1cccnc1)c1ccc(S(=O)(=O)N2CCCCC2)cc1 | 115* | 1 | 0 | 4 | -80 | -1
COc1ccc(/C=C/C(=O)N2CCN(c3ccccn3)CC2)c2ccccc12 | nt | 1 | 1 | 0 | nt | -2
NC(=O)c1cc2ccncc2c2ccccc12 | nt | nt | nt | nt | nt | -1
CCC1(C)Cc2c(sc3c2c2ncnn2c2nnc(SCC(=O)NCc4ccco4)n32)CO1 (stereo not drawn) | -10 | 13* | 1 | -8 | -34 | -2
COc1cccc(-c2nn(C)c3sc(C(=O)N4CCN(c5ccccn5)CC4)cc23)c1 | -3 | 13* | -1 | 0 | -19 | 0
COC(=O)c1ccc(C)c(NS(=O)(=O)c2ccc(OC)cc2)c1 | 1 | 24* | -1 | -2 | -44 | nt
COc1cccc(C(C2=C(O)CC(C)(C)CC2=O)C2C(=O)CC(C)(C)CC2=O)c1 (stereo not drawn) | 22 | 4 | 0 | -3 | -32 | 1
O=C(CN1C(=O)CSc2ccc(S(=O)(=O)N3CCOCC3)cc21)NCCCN1CCc2ccccc2C1 | nt | 7 | 1 | 0 | nt | 1
